# Source: PubChem BioAssay (Johns Hopkins Ion Channel Center)
# Kir21 inh: Kir2.1 (mouse) channel inhibition; P35561; HEK293-Kir2.1, FluxOR thallium flux fluorescence; stronger effect = lower value; B-score at 10 µM; 310,000 compounds, 0.85% hits; AID 1672;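 active means fluorescence ratio B-score at or below minus 3 SD of library scores, with starting-brightness B-score within 2 SD, cut at about -4.2 in these data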;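 further: channel flux triggered by added potassium and thallium sulfate stimulus; B-score of peak minus minimum fluorescence over baseline after thallium stimulus; more negative B-score means stronger Kir2.1 block with less thallium influx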
# KCNQ1 act: potentiators or activators of human KCNQ1 potassium channel | CHO-K1 KCNQ1, thallium flux FluxOR fluorescence; stronger effect = higher value | B-score at 10 µM | 310,000 compounds, 0.35% hits | P51787;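 active means fluorescence ratio B-score, a plate-corrected score, at least three library SD, with initial intensity B-score within 5 SD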
#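 assay system = KCNQ1-transfected CHO-K1 cells | medium = assay buffer with matched DMSO | probe or stimulus = depolarizing K+/Tl+ stimulus, K2SO4 and Tl2SO4 each 12.5 mM in 5x stock | dosing = single dose | incubation = dye 90 min, compound 20 min, room temperature | detection = kinetic FluxOR fluorescence, 10 s baseline plus 110 s post-stimulus | evaluation = ratio B score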
# hERG rescue: hERG (human) protection from proarrhythmic block; Q12809; CHO-hERG, FluxOR thallium flux, dofetilide IC70 present; activation (rescue from dofetilide block), less the hit threshold, % at 10 µM; 310,000 compounds, 0.51% hits;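 active means activation above the mean of controls blocked by dofetilide plus 5 SD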;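 further: thallium influx through hERG after potassium depolarization seen as dye fluorescence rise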
# KCNQ1 inh: inhibitors of human KCNQ1 potassium channel | P51787 | CHO-K1 KCNQ1, FluxOR thallium flux fluorescence; stronger effect = higher value | B-score at 10 µM | 310,000 compounds, 1.3% hits | AID 2642;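 active means compounds whose thallium flux B-score, printed positive for inhibition, exceeds three library SD while starting fluorescence stays within three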;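 further: channel opened by potassium depolarization with thallium stimulus after 20 min compound exposure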
# KCNK3 inh: human KCNK3 channel inhibition, primary screen; CHO-KCNK3 thallium flux, FluxOR fluorescence; stronger effect = lower value; AID 602410; O14649; B-score at 10 µM; 340,000 compounds, 0.84% hits;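 active means B-score under library mean minus 4 SD, starting fluorescence ratio at most library mean plus 5 SD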;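 further: more negative B-score means stronger inhibition of thallium flux through KCNK3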
# Target sequence (O14649 whole entry, looked up): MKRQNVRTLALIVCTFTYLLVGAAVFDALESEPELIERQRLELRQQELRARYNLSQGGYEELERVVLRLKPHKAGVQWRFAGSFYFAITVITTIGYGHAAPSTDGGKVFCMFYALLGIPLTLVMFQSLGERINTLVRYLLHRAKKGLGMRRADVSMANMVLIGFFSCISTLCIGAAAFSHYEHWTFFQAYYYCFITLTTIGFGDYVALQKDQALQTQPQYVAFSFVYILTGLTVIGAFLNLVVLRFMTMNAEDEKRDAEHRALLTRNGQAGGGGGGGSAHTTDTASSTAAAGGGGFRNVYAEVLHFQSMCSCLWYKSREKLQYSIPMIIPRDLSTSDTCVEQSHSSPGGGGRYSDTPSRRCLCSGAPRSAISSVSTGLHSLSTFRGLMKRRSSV
# KCNK9 block: human KCNK9 channel inhibition; Q9NPC2; HEK293 KCNK9, FluxOR thallium flux fluorescence; stronger effect = lower value; B-score at 10 µM; 310,000 compounds, 1.2% hits; AID 488922;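 active means ratio B-score over 3 SD below the library mean, with starting fluorescence within 5 SD of its mean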;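 further: negative B-score means less thallium flux so channel inhibition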
# Target sequence (Q9NPC2 whole entry, looked up): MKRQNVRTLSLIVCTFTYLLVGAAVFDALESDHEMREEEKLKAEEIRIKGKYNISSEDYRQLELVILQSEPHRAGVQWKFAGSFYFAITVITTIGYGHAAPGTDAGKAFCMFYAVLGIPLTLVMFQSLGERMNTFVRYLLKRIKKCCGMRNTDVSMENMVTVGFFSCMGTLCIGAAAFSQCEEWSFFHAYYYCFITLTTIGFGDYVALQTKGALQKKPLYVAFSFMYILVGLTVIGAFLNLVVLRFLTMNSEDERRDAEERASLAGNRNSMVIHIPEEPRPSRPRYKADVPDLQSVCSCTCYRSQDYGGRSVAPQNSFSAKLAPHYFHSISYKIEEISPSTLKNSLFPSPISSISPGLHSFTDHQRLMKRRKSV
# KCNQ1 block val: human KCNQ1 channel inhibition, validation assay; shares compounds with KCNQ1 inh; KCNQ1 cell line, FluxOR thallium flux fluorescence; inhibition, % at 10 µM; 1,600 compounds, 93% hits; AID 588353;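 active means primary screen active, with duplicate mean exceeding buffer control mean plus 3 SD of buffer wells, cut at about 28% in these data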;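 further: 0% = buffer control ratio and 100% = XE991 inhibitor control ratio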
# CHO KCNQ1 ctr: counter-screen for KCNQ1 inhibitors: effect in parental CHO cells | shares compounds with KCNQ1 inh | parental CHO-K1, FluxOR thallium flux fluorescence ratio; stronger effect = lower value; zero means no signal rise above baseline | fluorescence ratio (Tl flux) at 10 µM | 1,600 compounds, 21% hits;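 active means mean of duplicate thallium-flux fluorescence ratios in parental host cells more than 5 SD below the buffer control mean, cut at about 0.38 in these data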;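 further: ratio is peak minus minimum fluorescence divided by baseline fluorescence; actives read low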
# KCNQ1 APC inh: human KCNQ1 inhibition validated by electrophysiology | KCNQ1-CHO cells, automated patch clamp current | calls only at 10 µM | 490 compounds, 20% hits | shares compounds with KCNQ1 inh;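 active means KCNQ1 current drop exceeding 3 SD of negative control wells, seen in both duplicate runs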;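 further: steady state current during a 2 s step from -80 to +40 mV; negative values mean current inhibition and positive values mean potentiation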
# KCNQ2 inh: selectivity of KCNQ1 inhibitors: inhibition of rat KCNQ2 channel; shares compounds with KCNQ1 inh; KCNQ2 cells, FluxOR thallium flux fluorescence; inhibition, % at 10 µM; 1,600 compounds, 71% hits; AID 651746;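 active means mean percent inhibition of the KCNQ2 thallium signal more than 5 SD above the buffer-only control wells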;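 further: KCNQ2 expressed in CHO cells; 0% = buffer control wells and 100% = XE-991 inhibitor control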
# KCNQ1 KCNE1 spec: KCNQ1 inhibitor that also blocks human KCNQ1/KCNE1 channel | shares compounds with KCNQ1 inh | inhibition, % at 10 µM | KCNQ1/KCNE1 cells, FluxOR thallium flux fluorescence | 1,600 compounds, 77% hits | AID 652147;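 active means mean percent inhibition of duplicate wells above the buffer-only control mean plus 3 SD of those controls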;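 further: 0% = buffer only wells and 100% = XE-991 inhibitor control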
# * = called active by the depositor; i = inactive; x = no result given; + = active, no number. A selection: hits, their analogues and other compounds. The true share with any hit is near 3.8%.
SMILES,Kir21 inh,KCNQ1 act,hERG rescue,KCNQ1 inh,KCNK3 inh,KCNK9 block,KCNQ1 block val,CHO KCNQ1 ctr,KCNQ1 APC inh,KCNQ2 inh,KCNQ1 KCNE1 spec
CCC(C)c1ccc(NC(=S)NCc2ccccc2OC)cc1 (stereo not given),2.36,i,-23.0,9*,i,i,61.5*,0.523,x,69.3%*,65.5%*
CCC(C(=O)OCC(=O)Nc1cc(Cl)cc(Cl)c1)c1ccccc1 (stereo not given),0.03,i,-3.4,11*,i,i,114.5*,0.341*,x,113.7%*,52.5%*
CN1CCN(C(=S)c2cn(Cc3ccc(F)cc3)c3ccccc23)CC1,0.12,i,-11.4,i,i,i,x,x,x,x,x
COC(=O)C1=C(C)N(C)C(=O)NC1c1cccc2ccccc12 (stereo not given),0.58,i,-11.9,i,i,i,x,x,x,x,x
CCC(C)n1c(SCC(=O)/C(C#N)=C(\C)N)nc2ccccc2c1=O (stereo not given),-3,i,-0.6,i,i,i,x,x,x,x,x
COC(=O)Cc1nc(Nc2ccccc2)sc1C,-0.68,i,-12.3,7*,i,i,47.0*,0.448,x,i,46.5%*
CCN(CC)c1ccc(S(=O)(=O)N2CCOCC2)cc1NC(=O)CSc1nnc(N)s1,0.01,i,-8.4,i,i,i,x,x,x,x,x
COc1ccc(Cl)cc1C(=O)Nc1ccc(NC(C)=O)cc1,0.04,i,-2.1,i,i,i,x,x,x,x,x
O=S(=O)(Nc1c(O)ccc2ccccc12)c1ccccc1,-0.89,i,-10.6,11*,i,i,55.5*,0.534,x,i,89.5%*
O=C(CCN1CCC2CCC(C2)C1)c1ccc(F)cc1 (stereo not given),x,x,x,x,i,x,x,x,x,x,x
Cc1ccc(C(=O)N2CCN(S(=O)(=O)N3CCCCC3)CC2)cc1,-0.93,i,-8.4,i,i,i,x,x,x,x,x
Cc1cc2c(NC(=O)Nc3ccccc3)cccc2nn1,0.76,i,-3.1,i,i,i,x,x,x,x,x
CC[C@@]1(O)C(=O)OCc2c1cc1n(c2=O)Cc2cc3c(CN(C)C)c(O)ccc3nc2-1,-12.3,i,-48.6,32*,i,i,+,0.017*,x,i,i
CCOc1ccccc1NC(=O)C(OC(=O)c1ccccc1)c1ccccc1 (stereo not given),0.26,i,-2.1,6*,i,-6.9*,89.5*,0.403,i,107.0%*,126.0%*
O=C(NC1CCCCC1)C(c1cccnc1)N(C(=O)c1ccc(Cl)nc1)C1CCCCC1 (stereo not given),1.12,i,-14.7,22*,i,i,0.0,0.502,x,i,i
CCCCCn1c(C(Cc2ccccc2)NC(=O)COC)nc2ccccc21 (stereo not given),-0.91,i,-5.3,i,i,i,x,x,x,x,x
CC(C)Cn1c(N)c(C(=O)COC(=O)CC23CC4CC(CC(C4)C2)C3)c(=O)n(C)c1=O,0,i,-16.6,12*,i,i,143.5*,0.297*,x,124.0%*,186.0%*
FC(F)(F)c1ccc(Oc2ccccc2Cl)nc1,-0.22,i,-6.0,i,i,i,x,x,x,x,x
CCOc1ccccc1NC(=O)C(OC(=O)c1ccccc1O)c1ccccc1 (stereo not given),-1.61,i,-6.7,i,i,i,x,x,x,x,x
Cc1ccc(N=Nc2c(N)[nH]n3c(=O)cc(-c4ccccc4)nc23)cc1,1.02,i,-11.1,9*,i,i,46.0*,0.485,x,i,87.0%*
CCOC(=O)c1[nH]c2ccc(OCC)cc2c1CCCN1C(=O)c2ccccc2C1=O,0.49,i,-3.5,i,i,i,x,x,x,x,x
CCN(CC)c1ccc(Nc2nc(N3CCOCC3)c3ccccc3n2)cc1,-0.78,i,-14.3,8*,i,i,112.5*,0.403,i,117.0%*,100.5%*
COc1ccc(NC(C)C(=O)Nc2ccc(C#N)cc2)cc1Cl (stereo not given),-1.06,i,-11.8,i,i,i,x,x,x,x,x
O=C(COC(=O)C1(c2ccc(Cl)cc2)CCCC1)N1CCc2ccccc21,0,i,-12.5,i,i,i,x,x,x,x,x
COc1cccc(-c2csc(N3CCN(C(=O)NC45CC6CC(CC(C6)C4)C5)CC3)n2)c1,0,i,-10.8,8*,i,i,102.5*,0.434,x,106.0%*,136.0%*
SMILES,Kir21 inh,KCNQ1 act,hERG rescue,KCNQ1 inh,KCNK3 inh,KCNK9 block,KCNQ1 block val,CHO KCNQ1 ctr,KCNQ1 APC inh,KCNQ2 inh,KCNQ1 KCNE1 spec
Clc1ccc(-c2nc(N3CCCCC3)nc3ccccc23)cc1,1.46,i,-6.8,8*,i,i,132.5*,0.436,+,85.0%*,197.0%*
CCN(CC)C(C(=O)NC1CCCCC1)c1ccc(C)cc1 (stereo not given),1.1,i,-11.1,7*,i,i,75.0*,0.45,x,65.0%*,110.0%*
CC(=O)Nc1ccc(S(=O)(=O)Nc2ccn(Cc3ccccc3Cl)n2)cc1,-1.6,i,-1.8,i,i,i,x,x,x,x,x
CCCCNC(=O)CSc1nc2cc3c(cc2c(=O)n1Cc1ccco1)OCO3,-1.37,i,-11.8,i,i,i,x,x,x,x,x
Cc1ccc(CNCC(O)(c2ccccc2)c2ccc(Cl)cc2)cc1 (stereo not given),-2.75,i,-33.7,6*,i,i,116.0*,0.424,i,92.3%*,42.0%*
O=C(Cn1cnc2ccccc21)Nc1ccc(SC(F)F)cc1,-0.9,i,-14.3,7*,i,i,115.0*,0.46,+,71.3%*,57.5%*
C=CCn1c(Br)nc2c1c(=O)n(C)c(=O)n2C,1.99,i,-6.6,i,i,i,x,x,x,x,x
CCOC(=O)C(C(=O)OCC)c1cc(Br)c2noc3c2c1C(=O)c1ccccc1-3,-4.65,i,-26.4,16*,i,i,183.0*,0.148*,x,i,i
Cc1nc2ccc(NS(=O)(=O)c3ccc(C)c(C)c3)cc2s1,-0.02,i,-7.1,7*,i,i,68.5*,0.524,x,i,i
Cc1ccc(Nc2cc(C)c3c(O)cccc3n2)cc1C,-1.82,i,-16.0,i,i,i,x,x,x,x,x
